CHRM5 agonist = CHRM5 agonism in calcium assay; actives 0.19% (n = 360,000); CHO-K1 hM5 cells, Fluo-8 calcium fluorescence; 0% DMSO wells, 100% maximal acetylcholine response; activation, % at 3 µM;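 active means activation above the run's mean over test compounds plus 3 SD, cut at about 23% in these data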;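 further: signal is peak over basal fluorescence ratio across the kinetic read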
Target sequence (P08912 whole entry, looked up): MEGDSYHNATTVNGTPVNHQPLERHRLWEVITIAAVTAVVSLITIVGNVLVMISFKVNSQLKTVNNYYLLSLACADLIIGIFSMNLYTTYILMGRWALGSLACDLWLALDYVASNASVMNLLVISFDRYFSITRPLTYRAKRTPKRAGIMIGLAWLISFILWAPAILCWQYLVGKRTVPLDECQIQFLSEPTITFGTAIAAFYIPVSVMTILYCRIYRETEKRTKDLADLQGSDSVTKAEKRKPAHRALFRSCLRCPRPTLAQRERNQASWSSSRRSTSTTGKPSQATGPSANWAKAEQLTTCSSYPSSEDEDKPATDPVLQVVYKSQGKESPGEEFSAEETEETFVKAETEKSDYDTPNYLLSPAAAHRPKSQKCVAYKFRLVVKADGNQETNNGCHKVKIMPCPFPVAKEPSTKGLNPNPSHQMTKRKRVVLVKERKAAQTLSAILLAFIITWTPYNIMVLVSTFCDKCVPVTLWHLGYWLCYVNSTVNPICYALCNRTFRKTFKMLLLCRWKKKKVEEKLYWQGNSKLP
CHRM4 antagonist = CHRM4 antagonism in calcium assay | CHO-hM4 cells, ACh EC80, Fluo-8 calcium fluorescence | inhibition, % at 3 µM | actives 0.73% (n = 360,000);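 active means inhibition above its plate's cutoff, the mean inhibition of sample wells plus 3 SD, cut at about 27% in these data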;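 further: 0% = acetylcholine EC80 with DMSO and 100% = DMSO without agonist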
M4 PAM = potentiates acetylcholine response at human M4 receptor; AID 624126; CHO-K1 hM4/Gqi5, Fluo-8 calcium fluorescence, ACh EC20; 0% = ACh EC20, 100% = maximal ACh; P08173; activation, % at 3 µM; actives 0.4% (n = 360,000);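 active means activation above its plate's cutoff, the mean activation of sample wells plus 3 SD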
M5 antag = CHRM5 antagonism in calcium assay | AID 624040 | inhibition, % at 3 µM | CHO-hM5 cells, Fluo-8 calcium fluorescence, ACh EC80 | actives 0.59% (n = 360,000);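 active means inhibition above a per-plate cutoff, the mean of that plate's test compounds plus 3 SD, cut at about 27% in these data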;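 further: 0% = acetylcholine EC80 with DMSO and 100% = DMSO without agonist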
CHRM5 PAM = positive allosteric modulators of human muscarinic M5 receptor. P08912. CHO-K1 hM5, Fluo-8 calcium, ACh EC20 PAM; 0% = ACh EC20, 100% = ACh EC100. activation, % at 3 µM. actives 0.3% (n = 360,000);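 active means activation above the run cutoff, the mean activation of all test compounds plus 3 SD, cut at about 18% in these data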
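Measured by: Fluo-8 calcium fluorescence; material: human M5 receptor in CHO-K1 cells; schedule: Post-acetylcholine fluorescence recording 140 s; benchmarks: low control EC20 acetylcholine (0%), high control EC100 acetylcholine (100%); read-out: Max/basal fluorescence ratio as % of EC20–EC100 ACh window; compound: single dose, 3 µM nominal final test concentration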
CHRM4 agonist = CHRM4 agonism in calcium assay; P08173; CHO-K1 hM4/Gqi5, Fluo-8 calcium fluorescence; vehicle 0%, full acetylcholine response 100%; activation, % at 3 µM; actives 0.14% (n = 360,000);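 active means activation above the run mean over all test wells plus 3 SD, cut at about 32% in these data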;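 further: peak over basal fluorescence ratio per well then scaled between controls; 0% = DMSO wells and 100% = acetylcholine at EC100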
The depositor's hits bear a star. The list is not random: actives were taken first. Their share in the collection is about 1.8%.

SMILES	CHRM5 agonist	CHRM4 antagonist	M4 PAM	M5 antag	CHRM5 PAM	CHRM4 agonist
CCC(C)(C)c1ccc(OCCCC[n+]2cccc(C)c2)c(C(C)(C)CC)c1	-9.9	47.1*	-16.5	27.6*	-21.0	1.6
CC(OC(=O)c1cccc(O)c1)C(=O)N(C)Cc1ccccc1 (stereo not given)	-0.4	5.1	1.8	7.2	-5.9	0.7
C=CCSC1=NNC(c2ccc(C(C)(C)C)cc2)=NN1	-2.6	-6.0	-9.7	6.8	-1.2	1.3
COc1ccc(S(=O)(=O)N2CCC(C(=O)NCc3ccncc3)CC2)cc1OC	-1.6	13.2	-2.0	-1.9	7.5	-0.5
Cc1cccc(OCc2n(CC(=O)OC3CC(C)CCC3C(C)C)c3ccccc3[n+]2C)c1 (stereo not given)	-9.3	39.1*	-16.8	40.3*	-19.9	2.5
CN(CC#CC(O)(c1ccccc1)c1ccccc1)C(C)(C)C	-19.8	92.1*	-16.3	76.7*	-35.4	1.1
CCOc1ccc(CNc2nc3ccccc3n2C)cc1	-1.9	-14.2	0.5	-12.1	21.3*	2.5
O=C(NCc1cccnc1)c1ccc(S(=O)(=O)N2CCCCC2)cc1	1.3	-6.5	8.0	-5.1	1.4	4.2
Cc1ccc(C(=O)NCC(=O)N2CCN(c3ccccc3O)CC2)s1	-1.9	-4.3	4.1	-1.7	-3.0	2.5
CCOC(=O)c1ccc(NC(=O)CSc2nnc(-c3cccs3)n2CC)cc1	2.6	-1.8	11.6	0.9	-1.9	1.4
O=[N+]([O-])c1cc(C(F)(F)F)cc([N+](=O)[O-])c1NCCNC(=S)Nc1cccc(F)c1	12.0	16.0	-31.0	28.0*	-25.6	18.4
CCc1nnc(NS(=O)(=O)c2ccc(NC(=S)NC(=O)/C=C/c3ccc(C(C)C)cc3)cc2)s1	-7.2	27.1*	-13.4	11.9	-21.3	-1.3
C[C@H](CO)N1C[C@H](C)[C@@H](CN(C)S(C)(=O)=O)Oc2ccc(NC(=O)Nc3ccccc3)cc2C1=O	2.1	-2.0	4.1	0.1	21.8*	2.8
Cc1ccc(C(=O)CC(=O)c2ccc(C)cc2O)cc1	-1.0	-8.4	1.4	-1.1	0.1	-2.1
CCc1c(C)sc(NC(=O)C2CC2c2ccccc2)c1C(N)=O (stereo not given)	-2.6	27.4*	4.8	3.1	-1.0	1.2
O=c1cc(Cn2ccnc2)c2cc(O)ccc2o1	-2.8	-5.4	-1.4	5.6	1.9	0.0
CN1CCN(C(=O)c2cc3c(c(-c4cccc(-c5cc6ccccc6o5)c4)n2)[C@@H](CCO)N(S(=O)C(C)(C)C)C3)CC1 (stereo not given in full)	-0.3	-7.7	-8.0	2.8	-4.4	12.8
COc1ccc(-c2nc3cc(C)c(Br)c(C)n3c2Cc2ccsc2)cc1OC	5.1	-5.8	11.2	7.4	-4.1	-0.4
CCN(CC)c1ccc(C(=C2C=CC(=[N+](CC)CC)C=C2)c2ccccc2)cc1	30.3*	98.7*	-13.3	84.9*	-46.0	66.1*
Cc1ccccc1-n1c(SCC(=O)NC2CC2)nc2ccccc2c1=O	1.2	-0.2	-1.7	-2.1	-2.5	1.0
CC(C)C/C=C1\CCc2c([nH]c3ccccc23)C1=O	1.2	-12.9	20.5*	8.0	10.4	1.5
CSc1ccc2c(c1)N(CCC1CCCCN1C)c1ccccc1S2 (stereo not given)	3.8	98.2*	-19.2	99.8*	-19.0	19.4
O=C(CSc1nnc(NC(=O)c2ccc(F)cc2)s1)NC1CCCC1	-2.0	9.8	-3.2	10.4	-4.1	0.2
COc1cccc(CNCc2ccc(OC)c3ccccc23)c1OC	8.7	16.9	-16.8	30.6*	-17.9	37.1*
O=Cc1ccc(-n2cncn2)cc1	-1.0	9.1	-3.7	18.4	-5.4	2.1
SMILES	CHRM5 agonist	CHRM4 antagonist	M4 PAM	M5 antag	CHRM5 PAM	CHRM4 agonist
COc1ccc(C)cc1S(=O)(=O)N(CC(=O)O)c1ccc(C)cc1	2.7	6.2	32.1*	-13.2	11.6	0.2
C[C@H](CO)N1C[C@H](C)[C@@H](CN(C)Cc2ccc(Oc3ccccc3)cc2)Oc2c(NC(=O)C3CC3)cccc2C1=O	-1.6	38.2*	-7.9	-0.4	-7.7	11.0
CC(C[N+](C)(C)C)OC(=O)C1(c2ccccc2)CCCC1 (stereo not given)	-21.6	22.4	-44.0	42.0*	-31.7	0.7
COc1ccccc1N/C(N)=N/c1nc(C)cc(C)n1	-4.3	-12.3	2.1	12.0	-5.5	2.6
Cc1ccc(S(=O)(=O)N2CCCC2c2nc3ccccc3s2)cc1 (stereo not given)	-8.2	4.6	8.3	-4.3	18.2*	0.3
O=C(Nc1ccc(NS(=O)(=O)c2ccccc2)cc1)c1ccc(Cl)cc1	-6.0	1.3	-3.4	11.0	-6.6	5.5
Cc1cc(C)c(NC(=S)NC(NC(=O)c2ccccc2)C(Cl)(Cl)Cl)c(C)c1 (stereo not given)	4.7	6.6	-0.6	27.0*	15.6	7.3
COCCN(C(=O)CCC(=O)Nc1cc(C)on1)C(C(=O)NC1CCCC1)c1ccccc1F (stereo not given)	5.9	75.0*	-20.2	17.5	27.6*	-0.3
CC(C)c1cc(-c2cc(C(=O)NCc3ccccc3)on2)nc(NCC2CC2)n1	36.5*	41.3*	-6.5	27.9*	7.9	42.9*
CCCCCCCC1CC(=O)C=C(C)C1C(=O)OCC (stereo not given)	-3.9	-0.6	11.7*	14.1	-4.2	-0.6
COc1ccc(N2CCN(C(=O)C(=O)c3cccc([N+](=O)[O-])c3)CC2)cc1	0.7	0.1	-8.4	15.6	-9.0	7.9
O=C(Nc1ccc(F)cc1)C(c1ccccc1)N1CCN(c2cccc(C(F)(F)F)n2)CC1 (stereo not given)	-3.8	3.2	-11.9	2.7	-10.1	0.8
C/C(=N\Nc1ccccc1C(=O)O)c1ccncc1	0.4	6.0	7.1	-9.1	11.9	2.4
O=c1[nH]c(C2CCN(S(=O)(=O)c3ccc(S(=O)(=O)NC4CC4)cc3)CC2)nc2c1nnn2Cc1ccc(F)cc1	-5.2	17.7	-19.6	10.6	-2.4	1.9
COc1cccc(CNC(=O)[C@@H]2CCCN2C(=O)[C@@H]2CCCN2C(=O)c2cccs2)c1	2.6	-6.5	0.1	8.0	-7.6	0.3
CC(=O)Nc1ccc(NC(=O)C(C)OC(=O)/C(C#N)=C/c2ccc(N(C)C)cc2)cc1 (stereo not given)	15.9	1.2	-3.5	61.4*	-16.9	6.6
Cc1cc(C)cc(NC(=O)COc2ccc(C(=S)N3CCOCC3)cc2)c1	-2.7	-0.8	-4.3	-9.9	-0.1	0.9
COc1ccc(Cn2cc(CN3CC(N4CCN(C5CCN(C)CC5)CC4)CS3(=O)=O)nn2)cc1 (stereo not given)	-1.6	-24.6	4.3	-2.9	-0.1	1.8
COc1ccc(-n2c(SCC#N)nc3c(sc(=S)n3-c3ccccc3)c2=O)c(OC)c1	-9.5	-2.6	1.9	-0.6	-3.1	1.1
